Experimental data from ChEMBL document CHEMBL5674882, “Benzolactam-related compounds promote apoptosis of HIV-infected human cells via protein kinase C-induced HIV latency reversal” (J Biol Chem, 2019).
Activity calls are given as the source filed them. The calls are words filed in the database; no cut-off is given here.

What was measured:
J-Lat 6.3 [1] = assay: Induction of apoptosis in human J-Lat 6.3 cells at 1 uM incubated for 48 hrs by propidium iodide/annexin-V staining based flow cytometry (reference value: 3.16%); type: functional
ACH-2 cell line [2] = assay: Induction of apoptosis in human ACH-2 cells at 1 uM incubated for 48 hrs after pre-incubated for 2 hrs with 20 uM caspase inhibitor Q-VD-Oph by propidium iodide/annexin-V staining based flow cytometry; type: functional, cell-based
Procedure, shortened: (§1)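 ACH-2 or U1 cells pretreated 2 h with 20 µM pan-caspase inhibitor Q-VD-Oph, then exposed to 1 µM compound for 48 h. Annexin-V/PI staining by flow cytometry; apoptotic proportions compared with and without Q-VD-Oph. Mean ± S.D.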

[3] = molecular target: T1, Protein kinase C (PKC) (Homo sapiens) (UniProt O94806+P41743+P17252+P05129+Q05655+P05771+Q05513+Q02156+P24723+Q15139+Q04759); assay: Induction of apoptosis in CCL19-induced human CD4+ T-cells infected with latent HIV-1 assessed as caspase-3 activation at 100 nM incubated for 48 hrs in presence of 2 uM ionomycin by incubated for 48 hrs by FACS; type: cell-based; details: CD4+ T cell, filed as activator
Procedure, shortened: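 Latency model: healthy-donor CD4+ T-cells given 100 nM CCL19 for 2 days, infected with HIV-1 NL4-3, kept 5 days in IL-2. Stimulated 2 days with 1 µM drug or 100 nM PMA plus 2 µM ionomycin. Cells fixed and permeabilized, co-stained with anti-p24 and anti-active caspase-3 mAbs; active caspase-3 read by flow cytometry separately in p24+ and p24− cells. Two donors.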

[4] = Induction of apoptosis in human CEM A3.01 cells assessed as caspase-3 activation at 10 nM incubated for 24 hrs by flow cytometry; type: functional
Procedure, shortened: (§2)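 Cells fixed in 1% paraformaldehyde, permeabilized, stained 30 min on ice with anti-active caspase-3 mAb, and analysed by flow cytometry. Three independent experiments.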

U1 [5] = assay: Induction of apoptosis in human U1 cells at 1 uM incubated for 48 hrs after pre-incubated for 2 hrs with 20 uM caspase inhibitor Q-VD-Oph by propidium iodide/annexin-V staining based flow cytometry; type: functional, cell-based; procedure, shortened: as §1
J-Lat 6.3 [6] = assay: Induction of apoptosis in human J-Lat 6.3 cells assessed as caspase-3 activation at 10 nM incubated for 24 hrs by flow cytometry; type: functional; procedure, shortened: as §2
Jurkat = assay: Induction of apoptosis in human Jurkat cells assessed as caspase-3 activation at 10 nM incubated for 24 hrs by flow cytometry; type: functional; procedure, shortened: as §2
ACH-2 cell line [7] = assay: Induction of apoptosis in human ACH-2 cells at 1 uM incubated for 48 hrs by propidium iodide/annexin-V staining based flow cytometry (reference value: 3.16%); type: functional
ACH-2 cell line [8] = assay: Induction of apoptosis in human ACH-2 cells assessed as caspase-3 activation at 10 nM incubated for 24 hrs by flow cytometry; type: functional; procedure, shortened: as §2
J-Lat 6.3 [9] = assay: Induction of apoptosis in human J-Lat 6.3 cells assessed as caspase-3 activation at 10 nM incubated for 24 hrs by flow cytometry (reference value: 2.43%); type: functional; procedure, shortened: as §2
U1 [10] = assay: Induction of apoptosis in human U1 cells assessed as caspase-3 activation at 10 nM incubated for 24 hrs by flow cytometry (reference value: 1.86%); type: functional; procedure, shortened: as §2
U1 [11] = assay: Induction of apoptosis in human U1 cells at 1 uM incubated for 48 hrs by propidium iodide/annexin-V staining based flow cytometry (reference value: 3.16%); type: functional
[12] = molecular target: T1, Protein kinase C (PKC) (Homo sapiens); assay: Activation of PKC in CCL19-induced human CD4+ T-cells infected with latent HIV-1 assessed as reversal of HIV-1 latency by measuring increase in p24 antigen level at 100 nM incubated for 48 hrs in presence of 2 uM ionomycin by chemiluminescent enzyme immunoassay; type: cell-based; details: CD4+ T cell, filed as activator
ACH-2 cell line [13] = assay: Induction of apoptosis in human ACH-2 cells assessed as cleaved-PARP level at 10 nM incubated for 24 hrs by flow cytometry (reference value: 1.64%); type: functional
Procedure, shortened: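 Cells fixed, permeabilized, stained on ice with anti-cleaved PARP (Asp-214) mAb; % cleaved-PARP cells by flow cytometry. Means ± S.D. of three independent experiments.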

U-937 = assay: Induction of apoptosis in human U-937 cells assessed as caspase-3 activation at 10 nM incubated for 24 hrs by flow cytometry; type: functional; procedure, shortened: as §2
U1 [14] = assay: Induction of apoptosis in human U1 cells assessed as caspase-3 activation at 10 nM incubated for 24 hrs by flow cytometry; type: functional; procedure, shortened: as §2
J-Lat 6.3 (Homo sapiens) = assay: Induction of apoptosis in human J-Lat 6.3 cells at 1 uM incubated for 48 hrs after pre-incubated for 2 hrs with 20 uM caspase inhibitor Q-VD-Oph by propidium iodide/annexin-V staining based flow cytometry

CCCCCCCCCCCCCC(=O)O[C@@H]1[C@@H](C)[C@@]2(O)[C@@H](C=C(CO)C[C@]3(O)C(=O)C(C)=C[C@@H]23)[C@@H]2C(C)(C)[C@]12OC(C)=O [PHORBOL MYRISTATE ACETATE]
Activity (J-Lat 6.3 [1]): 15.2%
Activity (ACH-2 cell line [2]): inactive
Activity [3]: Active
Activity [4]: 2.39%
Activity (U1 [5]): inactive
Activity (J-Lat 6.3 [6]): 12.9%
Activity (Jurkat): 2.03%
Activity (ACH-2 cell line [7]): 40.3%
Activity (ACH-2 cell line [8]): 27%
Activity (J-Lat 6.3 [9]): 19.9%
Activity (U1 [10]): 8.06%
Activity (U1 [11]): 28.7%
Activity [12]: Active
Activity (ACH-2 cell line [13]): 21.7%
Activity (U-937): 1.02%
Activity (U1 [14]): 33.6%
Activity (J-Lat 6.3 (Homo sapiens)): inactive
